Experiments:
[1] = molecular target: Epidermal growth factor receptor (Homo sapiens, UniProt P00533); assay: Inhibition of recombinant EGFR (unknown origin) after 10 mins by DELFIA/time-resolved fluorometry
[2] = molecular target: Receptor tyrosine-protein kinase erbB-2 (Homo sapiens, UniProt P04626); assay: Inhibition of recombinant ErbB-2 (unknown origin) after 10 mins by DELFIA/time-resolved fluorometry
Method in brief: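 Compound in DMSO, diluted in 25 mM HEPES pH 7.4, preincubated 10 min at room temperature with 12.5 ng recombinant ErbB-2. Reaction buffer with 20 mM HEPES, 2 mM MnCl₂, Na₃VO₄ and 1 mM DTT; 0.1 mM ATP–50 mM MgCl₂ added for 1 h. After washes, europium-labeled anti-phosphotyrosine antibody (400 ng) 1 h; enhancement solution, time-resolved fluorescence ex 340/em 615 nm. IC50 from percent-inhibition curves.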

HL-60 = assay: Cytotoxicity against human HL60 cells after 2 days by sulforhodamine B assay; assay type: functional, cell-based; details: HL-60, 48 h
Method in brief: (§1)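 Cells plated at 5 × 10⁴/mL in RPMI-1640 with 5% fetal bovine serum; next day dosed at 0.5, 5, 50, 500 and 5000 ng/mL and cultured 2 days. Survival read by sulforhodamine B staining; IC50 taken from growth curves. Standard deviations below 30%.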

A549 = assay: Cytotoxicity against human A549 cells after 2 days by sulforhodamine B assay; assay type: functional, cell-based; details: A549, 48 h; method in brief: as §1

Chain of Epidermal growth factor receptor (P00533 whole entry): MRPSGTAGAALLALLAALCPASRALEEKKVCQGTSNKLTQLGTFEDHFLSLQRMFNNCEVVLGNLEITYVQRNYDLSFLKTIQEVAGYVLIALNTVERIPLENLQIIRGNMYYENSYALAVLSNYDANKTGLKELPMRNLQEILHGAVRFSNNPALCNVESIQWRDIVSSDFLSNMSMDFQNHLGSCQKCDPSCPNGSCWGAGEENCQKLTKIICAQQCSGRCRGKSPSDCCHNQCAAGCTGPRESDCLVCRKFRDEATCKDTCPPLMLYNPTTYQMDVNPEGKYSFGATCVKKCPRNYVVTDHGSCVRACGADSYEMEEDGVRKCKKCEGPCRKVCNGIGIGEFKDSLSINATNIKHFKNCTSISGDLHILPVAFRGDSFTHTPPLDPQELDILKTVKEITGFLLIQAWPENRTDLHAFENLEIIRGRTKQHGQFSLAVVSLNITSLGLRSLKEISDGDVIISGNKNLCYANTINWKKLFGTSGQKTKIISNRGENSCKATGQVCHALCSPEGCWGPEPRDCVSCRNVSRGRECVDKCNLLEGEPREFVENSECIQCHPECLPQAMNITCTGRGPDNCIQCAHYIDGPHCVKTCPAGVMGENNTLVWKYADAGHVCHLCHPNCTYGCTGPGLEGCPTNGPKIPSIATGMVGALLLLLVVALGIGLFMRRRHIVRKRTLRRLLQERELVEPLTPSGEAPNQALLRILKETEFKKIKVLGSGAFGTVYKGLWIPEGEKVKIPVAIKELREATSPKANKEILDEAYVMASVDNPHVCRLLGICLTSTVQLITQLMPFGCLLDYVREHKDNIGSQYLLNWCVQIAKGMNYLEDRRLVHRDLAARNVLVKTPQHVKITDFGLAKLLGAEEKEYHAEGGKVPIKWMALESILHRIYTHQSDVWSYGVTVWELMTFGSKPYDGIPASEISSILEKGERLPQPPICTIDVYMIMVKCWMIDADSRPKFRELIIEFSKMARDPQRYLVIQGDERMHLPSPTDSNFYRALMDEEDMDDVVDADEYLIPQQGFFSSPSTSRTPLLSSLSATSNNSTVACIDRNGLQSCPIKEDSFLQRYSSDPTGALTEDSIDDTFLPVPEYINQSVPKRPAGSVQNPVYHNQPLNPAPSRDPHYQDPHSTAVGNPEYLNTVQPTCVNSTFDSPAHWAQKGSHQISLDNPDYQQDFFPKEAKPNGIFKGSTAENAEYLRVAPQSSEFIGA
Chain of Receptor tyrosine-protein kinase erbB-2 (P04626 whole entry): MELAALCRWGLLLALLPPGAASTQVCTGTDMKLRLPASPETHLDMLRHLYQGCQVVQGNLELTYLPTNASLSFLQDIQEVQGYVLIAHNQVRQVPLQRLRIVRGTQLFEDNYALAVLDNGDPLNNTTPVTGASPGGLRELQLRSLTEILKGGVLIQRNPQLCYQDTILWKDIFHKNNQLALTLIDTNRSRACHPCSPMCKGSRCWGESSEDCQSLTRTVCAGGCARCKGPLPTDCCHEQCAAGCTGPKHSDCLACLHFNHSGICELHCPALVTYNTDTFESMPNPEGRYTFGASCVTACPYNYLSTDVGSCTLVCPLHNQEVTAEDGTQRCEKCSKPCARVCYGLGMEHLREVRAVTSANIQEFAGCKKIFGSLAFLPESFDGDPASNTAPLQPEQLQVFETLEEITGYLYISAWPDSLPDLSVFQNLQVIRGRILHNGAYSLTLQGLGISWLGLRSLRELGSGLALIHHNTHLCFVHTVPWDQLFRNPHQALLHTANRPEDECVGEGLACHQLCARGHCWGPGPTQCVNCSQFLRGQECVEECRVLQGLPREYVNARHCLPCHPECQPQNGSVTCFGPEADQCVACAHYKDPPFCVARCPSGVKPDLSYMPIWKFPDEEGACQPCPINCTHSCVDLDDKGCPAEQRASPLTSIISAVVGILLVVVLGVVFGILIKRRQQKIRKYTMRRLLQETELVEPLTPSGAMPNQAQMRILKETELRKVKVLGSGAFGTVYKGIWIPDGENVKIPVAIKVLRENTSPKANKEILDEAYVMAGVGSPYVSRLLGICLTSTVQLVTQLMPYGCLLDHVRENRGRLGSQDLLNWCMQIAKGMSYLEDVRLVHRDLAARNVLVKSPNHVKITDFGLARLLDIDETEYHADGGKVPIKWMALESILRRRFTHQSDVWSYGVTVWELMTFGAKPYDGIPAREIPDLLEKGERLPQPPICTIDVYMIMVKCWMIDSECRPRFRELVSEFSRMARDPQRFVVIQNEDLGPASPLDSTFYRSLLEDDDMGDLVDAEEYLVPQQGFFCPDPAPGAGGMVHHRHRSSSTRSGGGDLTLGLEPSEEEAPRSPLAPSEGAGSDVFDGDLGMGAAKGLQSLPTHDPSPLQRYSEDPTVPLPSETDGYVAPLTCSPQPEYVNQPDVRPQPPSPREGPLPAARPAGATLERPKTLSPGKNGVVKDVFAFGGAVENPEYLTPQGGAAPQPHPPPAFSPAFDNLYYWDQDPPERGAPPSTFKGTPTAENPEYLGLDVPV

Row | SMILES | IC50 [1] | IC50 [2] | IC50 (HL-60) | IC50 (A549)
1 | Cc1ncnc(Nc2ccc(OCc3cccc(F)c3)c(Cl)c2)c1C#Cc1ccc(CNCCS(C)(=O)=O)o1 | 0.045 µM | > 10 µM |  | 
2 | CC(=O)c1ccc(Nc2c(C#N)cncc2-c2ccc(NC(=O)/C=C/CN(C)C)cc2)cc1 | > 5 µM |  | > 10 µM | > 10 µM
3 | CN1CCN(Cc2ccc(C(=O)Nc3ccc(-c4cncc(C#N)c4Nc4ccc(OCc5cccc(F)c5)c(Cl)c4)cc3)cc2)CC1 | 2.5 µM |  | 1.8 µM | 6 µM
4 | Cc1ccc(NC(=O)c2ccc(CN3CCN(C)CC3)cc2)cc1C(=O)Nc1nccc(-c2cccc(F)c2)n1 | 6 µM |  |  | > 10 µM
5 | CN(C)C/C=C/C(=O)Nc1ccc(-c2cncc(C#N)c2Nc2ccc(OCc3cccc(F)c3)c(Cl)c2)cc1 | 0.66 µM |  | > 10 µM | 7 µM
6 | Cc1ccc(NC(=O)c2ccc(CN3CCN(C)CC3)cc2)cc1C(=O)Nc1ccc(OCc2cccc(F)c2)c(Cl)c1 | 0.6 µM |  | 6 µM | 5.5 µM
7 | Cc1ncnc(Nc2ccc(OCc3cccc(F)c3)c(Cl)c2)c1/C=C/c1ccc(CNCCS(C)(=O)=O)o1 | 0.46 µM | > 10 µM |  | 
8 | CCOc1ccc(C(=O)Nc2ccc(OCc3ccccn3)c(Cl)c2)cc1NC(=O)c1ccc(CN2CCN(C)CC2)cc1 | 3.5 µM |  | > 10 µM | 6 µM
9 | Cc1ncnc(Nc2ccc(OCc3cccc(F)c3)c(Cl)c2)c1/C=C/c1cccc(NC(=O)/C=C/CN(C)C)c1 | > 5 µM | > 10 µM |  | 
10 | CCOc1cc([N+](=O)[O-])c(C(=O)Nc2ccc(OCc3ccccn3)c(Cl)c2)cc1NC(=O)c1ccc(CN2CCN(C)CC2)cc1 |  |  | 5 µM | 3.5 µM
11 | CN1CCN(Cc2ccc(C(=O)Nc3ccc(-c4cncc(C#N)c4Nc4ccc(F)c(Cl)c4)cc3)cc2)CC1 | 3 µM |  | 5 µM | > 10 µM
12 | Cc1ncc(C#N)c(Nc2ccc(OCc3ccccn3)c(Cl)c2)c1/C=C/c1ccc(CNCCS(C)(=O)=O)o1 | > 5 µM | > 10 µM |  | 
13 | CN(C)C/C=C/C(=O)Nc1ccc(-c2cncc(C#N)c2Nc2ccc(OCc3ccccn3)c(Cl)c2)cc1 | > 5 µM |  | > 10 µM | > 10 µM
14 | CN1CCN(Cc2ccc(C(=O)Nc3ccc(-c4cncc(C#N)c4Nc4ccc(OCc5ccccn5)c(Cl)c4)cc3)cc2)CC1 | 2.3 µM |  | 6 µM | > 10 µM
15 | Cc1ncc(C#N)c(Oc2ccc(OCc3ccccn3)c(Cl)c2)c1C#Cc1ccc(CNCCS(C)(=O)=O)o1 | > 5 µM |  |  | 
16 | CC(=O)c1ccc(Nc2c(C#N)cncc2-c2ccc(NC(=O)c3ccc(CN4CCN(C)CC4)cc3)cc2)cc1 | > 5 µM |  | 5 µM | > 10 µM
17 | Cc1ncc(C#N)c(Nc2ccc(OCc3ccccn3)c(Cl)c2)c1C#Cc1ccc(CNCCS(C)(=O)=O)o1 | 1.5 µM |  |  | 
18 | CCOc1cc([N+](=O)[O-])c(C(=O)Nc2ccc(OCc3cccc(F)c3)c(Cl)c2)cc1NC(=O)c1ccc(CN2CCN(C)CC2)cc1 | 5.5 µM |  | 4.5 µM | 6 µM
19 | CCOc1ccc(C(=O)Nc2nccc(-c3cccnc3)n2)cc1NC(=O)c1ccc(CN2CCN(C)CC2)cc1 |  |  | > 10 µM | > 10 µM
20 | Cc1ncc(C#N)c(Nc2ccc(OCc3ccccn3)c(Cl)c2)c1/C=C/c1cccc(NC(=O)/C=C/CN(C)C)c1 | > 5 µM | > 10 µM |  | 
21 | Cc1ncnc(Oc2ccc(OCc3ccccn3)c(Cl)c2)c1C#Cc1ccc(CNCCS(C)(=O)=O)o1 | > 5 µM |  |  | 

Further lines, with some results ahead:

Row | IC50 [1] | IC50 [2] | SMILES | IC50 (HL-60) | IC50 (A549)
22 | 1.2 µM |  | CCOc1ccc(C(=O)Nc2ccc(OCc3ccccn3)c(Cl)c2)cc1NC(=O)/C=C/CN(C)C | > 10 µM | > 10 µM
23 | 1.5 µM |  | CCOc1cc(N)c(C(=O)Nc2ccc(OCc3cccc(F)c3)c(Cl)c2)cc1NC(=O)/C=C/CN(C)C | 6 µM | 5.5 µM
24 | 0.8 µM |  | CCOc1cc(N)c(C(=O)Nc2ccc(F)c(Cl)c2)cc1NC(=O)c1ccc(CN2CCN(C)CC2)cc1 | > 10 µM | > 10 µM
25 | 6 µM |  | CCOc1cc([N+](=O)[O-])c(C(=O)Nc2ccc(F)c(Cl)c2)cc1NC(=O)/C=C/CN(C)C | 6 µM | > 10 µM
26 | 0.85 µM |  | CCOc1cc([N+](=O)[O-])c(C(=O)Nc2ccc(OCc3ccccn3)c(Cl)c2)cc1NC(=O)/C=C/CN(C)C | 4 µM | 2.5 µM
27 | 4.5 µM |  | CCOc1cc(N)c(C(=O)Nc2ccc(F)c(Cl)c2)cc1NC(=O)/C=C/CN(C)C | > 10 µM | > 10 µM
28 | 6 µM |  | CCOc1ccc(C(=O)Nc2nccc(-c3cccnc3)n2)cc1NC(=O)/C=C/CN(C)C | > 10 µM | > 10 µM
29 | 5 µM |  | CCOc1cc(N)c(C(=O)Nc2ccc(OCc3cccc(F)c3)c(Cl)c2)cc1NC(=O)c1ccc(CN2CCN(C)CC2)cc1 | 7 µM | 6 µM
30 | 1 µM |  | CCOc1cc(N)c(C(=O)Nc2ccc(OCc3ccccn3)c(Cl)c2)cc1NC(=O)c1ccc(CN2CCN(C)CC2)cc1 | 8 µM | 6 µM
31 | 5 µM |  | Cc1ccc(NC(=O)/C=C/CN(C)C)cc1C(=O)Nc1nccc(-c2cccnc2)n1 |  | > 10 µM
32 | 3.5 µM |  | CN(C)C/C=C/C(=O)Nc1ccc(-c2cncc(C#N)c2Nc2ccc(F)c(Cl)c2)cc1 | 6 µM | > 10 µM
33 | 2 µM |  | CCOc1cc([N+](=O)[O-])c(C(=O)Nc2ccc(OCc3cccc(F)c3)c(Cl)c2)cc1NC(=O)/C=C/CN(C)C | 4 µM | 3.5 µM
34 | 0.8 µM |  | CCOc1cc(N)c(C(=O)Nc2ccc(OCc3ccccn3)c(Cl)c2)cc1NC(=O)/C=C/CN(C)C | > 10 µM | > 10 µM
35 | 5 µM |  | CCOc1cc([N+](=O)[O-])c(C(=O)Nc2ccc(F)c(Cl)c2)cc1NC(=O)c1ccc(CN2CCN(C)CC2)cc1 | 5.5 µM | 6 µM
36 | 0.45 µM |  | Cc1ccc(NC(=O)/C=C/CN(C)C)cc1C(=O)Nc1ccc(OCc2cccc(F)c2)c(Cl)c1 | 5.5 µM | 7 µM

From ChEMBL document CHEMBL2384937, “Design, synthesis and biological evaluation of novel pyrimidine, 3-cyanopyridine and m-amino-N-phenylbenzamide based monocyclic EGFR tyrosine kinase inhibitors” (Bioorg Med Chem, 2013)
